Data set [1] concerns Rattus norvegicus. Put plainly: Antiinflammatory activity in albino rat assessed as inhibition of carrageenan-induced paw edema at 0.029 mmol/kg, po after 2 hrs relative to control. Format: functional. In a few lines:
(§1)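 Adult albino rats of either sex, 120–150 g, six per group. Compounds at 0.029 mmol/kg suspended in saline with a few drops of Tween 80 and given by oral stomach tube. After 1 h, 0.1 ml of freshly prepared 1% carrageenan in saline injected subplantar into the right hind paw. Paw thickness measured at 1–4 h; % edema inhibition versus control; mean ± SEM; ANOVA.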
For orientation: The carrageenan paw model is a standard test of acute inflammation.

Data set [2] concerns Rattus norvegicus. Put plainly: Antiinflammatory activity in albino rat assessed as inhibition of carrageenan-induced paw edema at 0.029 mmol/kg, po after 3 hrs relative to control. Format: functional. A digest of the protocol:
as §1

For data set [3], the system named is Rattus norvegicus. Put plainly: Antiinflammatory activity in albino rat assessed as inhibition of carrageenan-induced paw edema at 0.029 mmol/kg, po after 4 hrs relative to control. Format: functional. In a few lines:
as §1

The test system of data set [4] is Rattus norvegicus. Put plainly: Antiinflammatory activity in albino rat assessed as inhibition of carrageenan-induced paw edema at 0.029 mmol/kg, po after 4 hrs relative to indomethacin. Format: functional. In a few lines:
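Rat carrageenan paw edema: oral 0.029 mmol/kg in saline/Tween 80, 1 h before subplantar 0.1 ml 1% carrageenan into the right hind paw; six rats per group. Potency is % inhibition of the test compound divided by % inhibition of indomethacin at 4 h.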

The test system of data set [5] is Mus musculus. Put plainly: Analgesic activity in albino mouse assessed as decrease in acetic acid-induced writhing at 13.84 mg/kg, po administered 1 hr prior to acetic acid challenge relative to control. Format: functional. A digest of the protocol: (§2)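 Albino mice of either sex, 18–22 g, six per group. Test agents suspended in saline with a few drops of Tween 80 and given by oral stomach tube; controls handled identically without drug. After 1 h, 0.3 ml of 1% acetic acid ip. Writhing contractions counted for 30 min, starting 5 min after injection. % protection versus control mean; mean ± SEM; one-way ANOVA with post hoc test.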
(Writhing tests count abdominal constrictions after an irritant is injected.)

Data set [6] deals with Rattus norvegicus. The data set can be described thus: Antiinflammatory activity in albino rat assessed as inhibition of carrageenan-induced paw edema at 0.029 mmol/kg, po after 1 hr relative to control. Format: functional. A digest of the protocol: as §1
In data set [7] the test system is Mus musculus. Put plainly: Analgesic activity in albino mouse assessed as decrease in acetic acid-induced writhing at 15.26 mg/kg, po administered 1 hr prior to acetic acid challenge relative to control. Format: functional. A digest of the protocol:
as §2

Data set [8] has as its system Rattus norvegicus. Put plainly: Gastrointestinal toxicity in albino rat assessed as ulcerogenic index at 0.029 mmol/kg, po after 5 hrs. Format: organism-based. To be noted: in vivo. In a few lines: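 Adult albino rats of either sex (120–150 g), 6 per group, got the test compounds orally by stomach tube as a suspension in saline with a few drops of tween 80. They were the same rats used in the carrageenan paw-edema test. Stomachs were then opened along the great curvature and examined for lesions or bleeding. Ulceration was recorded as the number of rats with ulcers out of 6.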

For data set [9], the system named is Mus musculus. Put plainly: Analgesic activity in albino mouse assessed as decrease in acetic acid-induced writhing at 0.4 mg/kg, po administered 1 hr prior to acetic acid challenge. Format: functional. A digest of the protocol:
as §2

For data set [10], the system named is Mus musculus. The data set can be described thus: Analgesic activity in albino mouse assessed as decrease in acetic acid-induced writhing at 11.96 mg/kg, po administered 1 hr prior to acetic acid challenge relative to control. Format: functional. In a few lines:
as §2

Data set [11] concerns Mus musculus. Put plainly: Analgesic activity in albino mouse assessed as decrease in acetic acid-induced writhing at 0.8 mg/kg, po administered 1 hr prior to acetic acid challenge. Format: functional. A digest of the protocol:
as §2

Data set [12] concerns Mus musculus. The data set can be described thus: Analgesic activity in albino mouse assessed as decrease in acetic acid-induced writhing at 1 mg/kg, po administered 1 hr prior to acetic acid challenge. Format: functional. A digest of the protocol:
as §2

Data set [13] relates to Mus musculus. Put plainly: Analgesic activity in albino mouse assessed as decrease in acetic acid-induced writhing at 2 mg/kg, po administered 1 hr prior to acetic acid challenge. Format: functional. A digest of the protocol:
as §2

In data set [14] the test system is Mus musculus. Put plainly: Analgesic activity in albino mouse assessed as decrease in acetic acid-induced writhing at 4 mg/kg, po administered 1 hr prior to acetic acid challenge. Format: functional. A digest of the protocol: as §2
In data set [15] the test system is Mus musculus. The data set can be described thus: Analgesic activity in albino mouse assessed as decrease in acetic acid-induced writhing at 8 mg/kg, po administered 1 hr prior to acetic acid challenge. Format: functional. A digest of the protocol: as §2
Data set [16] relates to Mus musculus. Put plainly: Analgesic activity in po dosed albino mouse assessed as decrease in acetic acid-induced writhing administered 1 hr prior to acetic acid challenge. Format: functional, organism-based. A digest of the protocol: as §2
In data set [17] the test system is Mus musculus. The data set can be described thus: Analgesic activity in albino mouse assessed as decrease in acetic acid-induced writhing at 14.37 mg/kg, po administered 1 hr prior to acetic acid challenge relative to control. Format: functional. A digest of the protocol: as §2
The subject of data set [18] is Mus musculus. Put plainly: Analgesic activity in albino mouse assessed as decrease in acetic acid-induced writhing at 12.87 mg/kg, po administered 1 hr prior to acetic acid challenge relative to control. Format: functional. A digest of the protocol:
as §2

Data set [19] concerns Mus musculus. The data set can be described thus: Analgesic activity in albino mouse assessed as decrease in acetic acid-induced writhing at 10 mg/kg, po administered 1 hr prior to acetic acid challenge relative to control. Format: functional. In a few lines:
as §2

The test system of data set [20] is Mus musculus. Put plainly: Analgesic activity in albino mouse assessed as decrease in acetic acid-induced writhing at 13.81 mg/kg, po administered 1 hr prior to acetic acid challenge relative to control. Format: functional. In a few lines:
as §2

For data set [21], the system named is Mus musculus. The data set can be described thus: Analgesic activity in albino mouse assessed as decrease in acetic acid-induced writhing at 11.55 mg/kg, po administered 1 hr prior to acetic acid challenge relative to control. Format: functional. In a few lines:
as §2

What is called inhibition in vivo is the relative decrease from the control value, in per cent.

Regarding `O=C(NNc1nc(-c2ccccc2)nc2c1C1CCCN1C(=O)N2c1ccccc1)c1cccnc1` (configuration not stated), the inhibition in vivo at 29 µmol/kg with Rattus norvegicus [1] turned out to be 11.6%; in the data set with Rattus norvegicus [2], 8.63%; in the data set on Rattus norvegicus [3] it was 5.59%; in the data set with Rattus norvegicus [6] it was 32.6%. Moreover, the relative potency at 29 µmol/kg with Rattus norvegicus [4] was found to be 0.2. For the same compound, the inhibition in vivo at 13.84 mg/kg in the data set on Mus musculus [5] turned out to be 77.9%.
With `Cc1ccc(S(=O)(=O)NNc2nc(-c3ccccc3)nc3c2C2CCCN2C(=O)N3c2ccccc2)cc1` (configuration not stated), the inhibition in vivo at 29 µmol/kg in the data set on Rattus norvegicus [1] is 16.6%; with Rattus norvegicus [2] it was 23.1%; in the data set with Rattus norvegicus [3], 21.7%; in the data set with Rattus norvegicus [6] it was 22.4%. Besides, in the data set on Rattus norvegicus [4], the relative potency at 29 µmol/kg amounted to 0.79. The inhibition in vivo at 15.26 mg/kg in the data set on Mus musculus [7] stood at 76.6%.
Regarding `O=C1CN2C(=NN1)C1=C(N=C2c2ccccc2)N(c2ccccc2)C(=O)N2CCCC12` (configuration not stated), the inhibition in vivo at 29 µmol/kg is 7.44% in the data set on Rattus norvegicus [1], 15.8% in the data set with Rattus norvegicus [2], 21.1% in the data set on Rattus norvegicus [3] and 2.23% with Rattus norvegicus [6]. The relative potency at 29 µmol/kg in the data set with Rattus norvegicus [4] stood at 0.77. In the data set with Rattus norvegicus [8], the UI entry is “Non-toxic”. The inhibition in vivo at 0.4 mg/kg with Mus musculus [9] was 43.1%. For the same compound, the inhibition in vivo at 11.96 mg/kg in the data set on Mus musculus [10] was determined as 91.8%. Further, the inhibition in vivo at 0.8 mg/kg with Mus musculus [11] is 63.3%. Moreover, the inhibition in vivo at 1 mg/kg with Mus musculus [12] came out at 76.6%. Further, the inhibition in vivo at 2 mg/kg with Mus musculus [13] came out at 82.4%. In addition, the inhibition in vivo at 4 mg/kg in the data set with Mus musculus [14] amounted to 86.1%. Moreover, the inhibition in vivo at 8 mg/kg in the data set with Mus musculus [15] amounted to 88.8%. The IC50 in the data set on Mus musculus [16] came to 0.446 mg/kg.
For `CCOC(=O)c1cnn(-c2nc(-c3ccccc3)nc3c2C2CCCN2C(=O)N3c2ccccc2)c1N` (configuration not stated), the inhibition in vivo at 29 µmol/kg in the data set with Rattus norvegicus [1] was 18.2%; in the data set on Rattus norvegicus [2], 23.7%; with Rattus norvegicus [3], 11.2%; with Rattus norvegicus [6], 6.74%. Also, the relative potency at 29 µmol/kg in the data set on Rattus norvegicus [4] came out at 0.4. For the same compound, in the data set with Rattus norvegicus [8], the UI result is “Non-toxic”. Also, the inhibition in vivo at 14.37 mg/kg with Mus musculus [17] is 74.8%.
Consider `CCOC(=O)NNc1nc(-c2ccccc2)nc2c1C1CCCN1C(=O)N2c1ccccc1` (configuration not stated), for which the inhibition in vivo at 29 µmol/kg was found to be 17.4% with Rattus norvegicus [1], 18% in the data set with Rattus norvegicus [2], 16.1% in the data set on Rattus norvegicus [3] and 19.1% in the data set on Rattus norvegicus [6]. Also, the relative potency at 29 µmol/kg with Rattus norvegicus [4] was determined as 0.59. In addition, the inhibition in vivo at 12.87 mg/kg with Mus musculus [18] turned out to be 91.8%.
As to `COc1ccc2c(c1)c(CC(=O)O)c(C)n2C(=O)c1ccc(Cl)cc1` [INDOMETHACIN], the inhibition in vivo at 29 µmol/kg with Rattus norvegicus [1] turned out to be 35.5%; in the data set on Rattus norvegicus [2] it was 30.9%; in the data set on Rattus norvegicus [3], 27.3%; in the data set on Rattus norvegicus [6], 47.2%. Also, the inhibition in vivo at 10 mg/kg in the data set with Mus musculus [19] worked out at 71.6%.
For the compound `O=C(NNc1nc(-c2ccccc2)nc2c1C1CCCN1C(=O)N2c1ccccc1)c1ccccc1` (configuration not stated), the inhibition in vivo at 29 µmol/kg with Rattus norvegicus [1] was 28.9%; with Rattus norvegicus [2] it was 27.4%; with Rattus norvegicus [3] it was 25.5%; in the data set on Rattus norvegicus [6], 35.9%. Moreover, the relative potency at 29 µmol/kg in the data set with Rattus norvegicus [4] worked out at 0.93. Moreover, in the data set on Mus musculus [20], the inhibition in vivo at 13.81 mg/kg stood at 71.8%.
On to `O=C1N(c2ccccc2)c2nc(-c3ccccc3)n3c(=O)[nH]nc3c2C2CCCN12` (configuration not stated), for which the inhibition in vivo at 29 µmol/kg turned out to be 12.4% with Rattus norvegicus [1], 17.3% in the data set with Rattus norvegicus [2], 15.5% with Rattus norvegicus [3] and 10.1% with Rattus norvegicus [6]. The relative potency at 29 µmol/kg in the data set on Rattus norvegicus [4] stood at 0.56. Moreover, the UI entry in the data set on Rattus norvegicus [8] was “Non-toxic”. The inhibition in vivo at 11.55 mg/kg in the data set with Mus musculus [21] was determined as 75.9%.

The values above are taken from ChEMBL document CHEMBL1155292, “Synthesis, analgesic and anti-inflammatory activities evaluation of some bi-, tri- and tetracyclic condensed pyrimidines” (Eur J Med Chem, 2009).
